Our source for the IC50, inhibition in vivo and Activity values is ChEMBL document CHEMBL4130438, “6,7-Seco-ent-Kauranoids Derived from Oridonin as Potential Anticancer Agents” (J Nat Prod, 2017).

The source made the active and inactive calls. The rule behind the calls is not given here. Where only a bound is given, the exact number is not on record here.

Test [1] concerns MGC-803. In words: Antiproliferative activity against human MGC803 cells after 72 hrs by MTT assay. The format is functional, cell-based. The following applies: MGC-803, 72 h. In a few lines: (§1)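 Cells pre-incubated 24 h at 37 °C, 5% CO2 in 96-well plates, then exposed to a range of compound concentrations (DMSO ≤0.25%) for 72 h. Viable cells read by MTT colour at 570 nm. Performed in quadruplicate, repeated three times. IC50 reported as means ± SD, n = 3.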
A general note: Tetrazolium dyes change colour on reduction, which living cells bring about.

The test system of test [2] is Bel-7402. In words: Antiproliferative activity against human Bel7402 cells after 72 hrs by MTT assay. The format is functional, cell-based. Conditions: Bel-7402, 72 h. In a few lines:
as §1

The subject of test [3] is MCF7. The test can be described thus: Antiproliferative activity against human MCF7 cells after 72 hrs by MTT assay. It counts as functional, cell-based. Conditions: MCF7, 72 h. In a few lines:
as §1

Test [4] has as its system K562. The test can be described thus: Antiproliferative activity against human K562 cells after 72 hrs by MTT assay. The following applies: K562, 72 h. It counts as functional, cell-based. In a few lines:
as §1

For test [5], the system named is H22. In words: Antitumor activity against […] cells xenografted in ICR mouse assessed as inhibition of tumor volume at 20 mg/kg, iv qd administered for 14 consecutive days measured every 2 days relative to control. The following applies: 14 days. It counts as functional. Put shortly: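 Male ICR mice, five weeks old, implanted s.c. in the right flank with 1 × 10^6 H22 cells. After 7 days, randomised into groups of eight. Given i.v. once daily for 14 days, 10 or 20 mg/kg in 10% DMF/2% poloxamer/88% saline; negative controls received 0.9% saline i.v., positive control 20 mg/kg oridonin. Body weight and tumour volume (L × W²/2) recorded every 2 days. Tumours excised and weighed at sacrifice; inhibition (%) = (1 − treated/control mean tumour weight) × 100.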

For test [6], the species on record is Homo sapiens. In words: Antiproliferative activity against human KB/CP4 cells after 48 hrs by MTT assay. It counts as functional, cell-based.
Test [7] has as its system KB 3-1. In words: Antiproliferative activity against human KB-3-1 cells after 48 hrs by MTT assay. It counts as functional, cell-based.
Test [8] relates to MCF7. In words: Cytotoxicity against human MCF7 cells assessed as decrease in cell viability after 24 hrs by LDH release assay. It counts as functional, cell-based. Put shortly: (§2)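 MCF-7 and Bel-7402 cells seeded at ~5 × 10^3 per well for 24 h, then exposed to compounds. LDH released into the medium measured with CytoTox-ONE reagent (10 min, ambient temperature) followed by stop solution. Fluorescence read at ex 560/em 590 nm.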
On the technique in general: LDH leaks from cells whose membrane has failed.

Test [9] deals with Bel-7402. The test can be described thus: Cytotoxicity against human Bel7402 cells assessed as decrease in cell viability after 24 hrs by LDH release assay. It counts as functional, cell-based. In a few lines: as §2

What is called IC50 is the concentration that gives 50% inhibition. Read a low IC50 as higher potency. Consider `C=C1C(=O)[C@@]23C(=O)OC[C@]4(C=CCC(C)(C)[C@H]4C=O)[C@@H]2CC[C@@H]1[C@H]3OC(=O)c1cnccn1`, for which the IC50 was determined as 2800 nM in test [1], 1300 nM in test [2], 3500 nM in test [3] and 2900 nM in test [4].

As to `C=C1C(=O)[C@@]23C(=O)OC[C@]4(C=CCC(C)(C)[C@H]4C=O)[C@@H]2CC[C@@H]1[C@H]3OS(C)(=O)=O`, the half-maximal inhibitory concentration (IC50) in [1] came out at 2800 nM; in [2], 1300 nM; in test [3], 2000 nM; in test [4], 1900 nM.

In general, inhibition in vivo refers to how much of the control response was suppressed. As for `C=C1C(=O)[C@]23[C@H](O)[C@H]1CC[C@H]2[C@@]12CO[C@]3(O)[C@@H](O)[C@@H]1C(C)(C)CC[C@@H]2O` [ORIDONIN], the IC50 was 4500 nM in test [1], over 10000 nM in test [2], 9100 nM in [3] and 5100 nM in test [4]. For the same molecule, the inhibition in vivo at 20 mg/kg in test [5] turned out to be 51.2%.

On to `C=C1C(=O)[C@@]23C(=O)OC[C@]4([C@@H](OS(C)(=O)=O)CCC(C)(C)[C@H]4C=O)[C@@H]2CC[C@@H]1[C@H]3O`, for which the IC50 in [1], in test [2], in test [3] and in [4] was over 10000 nM in each case.

Turning to `C=C1C(=O)[C@@]23C(=O)OC[C@]4([C@@H](OS(C)(=O)=O)CCC(C)(C)[C@H]4C=O)[C@@H]2CC[C@@H]1[C@H]3OC(=O)c1ccc(F)cc1`, the half-inhibitory concentration (IC50) was determined as 4500 nM in test [1], 3100 nM in test [2], 5500 nM in test [3] and 6200 nM in [4].

As to `C=C1C(=O)[C@@]23C(=O)OC[C@]4(C=CCC(C)(C)[C@H]4C=O)[C@@H]2CC[C@@H]1[C@H]3OC(=O)c1cccc(C)c1`, the IC50 came out at 2400 nM in test [1], 3600 nM in test [2], 1100 nM in test [3] and 550 nM in test [4].

For the molecule `C=C1C(=O)[C@@]23C(=O)OC[C@]4(C=CCC(C)(C)[C@H]4C=O)[C@@H]2CC[C@@H]1[C@H]3OC(=O)/C=C/c1cccc([N+](=O)[O-])c1`, the IC50 worked out at 2900 nM in test [1], 5100 nM in test [2], 2200 nM in test [3] and 1400 nM in [4].

Consider `C=C1C(=O)[C@]23[C@H](O)[C@H]1CC[C@H]2[C@@]12CO[C@@]3(O)[C@@H](O)[C@@H]1C(C)(C)CC[C@@H]2OS(C)(=O)=O`, for which the half-maximal inhibitory concentration (IC50) came out at 3900 nM in [1], 2700 nM in test [2], 3900 nM in test [3] and 3200 nM in test [4].

In the case of `C=C1C(=O)[C@@]23C(=O)OC[C@]4([C@@H](OS(C)(=O)=O)CCC(C)(C)[C@H]4C=O)[C@@H]2CC[C@@H]1[C@H]3OS(C)(=O)=O`, the IC50 amounted to 8800 nM in test [1], 3800 nM in [2], 9500 nM in test [3] and 1200 nM in test [4].

For the molecule `C=C1C(=O)[C@@]23C(=O)OC[C@]4(C=CCC(C)(C)[C@H]4C=O)[C@@H]2CC[C@@H]1[C@H]3OC(=O)c1ccco1`, the IC50 in test [1] was 1300 nM; in test [2], 840 nM; in test [3], 1200 nM; in test [4], 780 nM.

Consider `C=C1C(=O)[C@@]23C(=O)OC[C@]4(C=CCC(C)(C)[C@H]4C=O)[C@@H]2CC[C@@H]1[C@H]3OC(C)=O`, for which the IC50 in test [1] is 950 nM; in [2], 570 nM; in [3] it was 1000 nM; in [4], 630 nM.

As for `C=C1C(=O)[C@@]23C(=O)OC[C@]4([C@@H](OS(C)(=O)=O)CCC(C)(C)[C@H]4C=O)[C@@H]2CC[C@@H]1[C@H]3OC(=O)CCCC`, the IC50 in [1] amounted to 3200 nM; in [2], 2200 nM; in test [3], 3700 nM; in test [4], 4500 nM.

In the case of `C=C1C(=O)[C@@]23C(=O)OC[C@]4(C=CCC(C)(C)[C@H]4C=O)[C@@H]2CC[C@@H]1[C@H]3OC(=O)/C=C/c1ccccc1`, the IC50 came to 950 nM in [1], 1500 nM in test [2], 1500 nM in test [3] and 1300 nM in [4].

Regarding `C=C1C(=O)[C@@]23C(=O)OC[C@]4(C=CCC(C)(C)[C@H]4C=O)[C@@H]2CC[C@@H]1[C@H]3OC(=O)CC`, the IC50 was found to be 7300 nM in [1], 7100 nM in [2], 3400 nM in [3] and 1200 nM in test [4].

As to `C=C1C(=O)[C@@]23C(=O)OC[C@]4([C@@H](OS(C)(=O)=O)CCC(C)(C)[C@H]4C=O)[C@@H]2CC[C@@H]1[C@H]3OC(=O)c1ccco1`, the half-maximal inhibitory concentration (IC50) in [1] is 3400 nM; in test [2] it was 1100 nM; in test [3] it was 2900 nM; in test [4], 1700 nM.

As for `C=C1C(=O)[C@@]23C(=O)OC[C@]4(C=CCC(C)(C)[C@H]4C=O)[C@@H]2CC[C@@H]1[C@H]3OC(=O)CCCC`, the half-maximal inhibitory concentration (IC50) in test [1] came to 4300 nM; in test [2], 2200 nM; in [3] it was 3300 nM; in test [4], 5500 nM.

For the molecule `C=C1C(=O)[C@@]23C(=O)OC[C@]4([C@@H]5O[C@@H]5CC(C)(C)[C@H]4C=O)[C@@H]2CC[C@@H]1[C@H]3O`, the IC50 is over 10000 nM in test [1], 4600 nM in [2], over 10000 nM in test [3] and over 10000 nM in test [4].

Turning to `C=C1C(=O)[C@@]23C(=O)OC[C@]4(C=CCC(C)(C)[C@H]4C=O)[C@@H]2CC[C@@H]1[C@H]3OC(=O)c1ccc([N+](=O)[O-])cc1`, the IC50 in test [1] is 7300 nM; in [2], over 10000 nM; in test [3] it was 6400 nM; in test [4], 1000 nM.

Regarding `C=C1C(=O)[C@@]23C(=O)OC[C@]4(C=CCC(C)(C)[C@H]4C=O)[C@@H]2CC[C@@H]1[C@H]3O`, the IC50 in test [1] was determined as 3000 nM; in [2], 2500 nM; in test [3], 6400 nM; in test [4], 4200 nM. In addition, the outcome in test [6] and in [7] was Active. Further, the outcome in [8] and in test [9] was inactive.
